Test system: MS2 coat protein
Assay: apparent Kd, MS2 coat protein; higher = weaker binding; RNA-MaP array; FMN 200 µM where present
Summary of the method: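 Designs were transcribed by stalled E. coli RNA polymerase on Illumina sequencing-chip clusters. They were titrated with SNAP-549-labelled MS2 coat protein from 0.7 or 1.5 nM, doubling to 3 µM, without and then with constant ligand. Buffer: 100 mM Tris-HCl pH 7.5, 80 mM KCl, 4 mM MgCl2, BSA, DTT, yeast tRNA, Tween-20. Green signal was normalised to red-channel RNA signal and control-cluster median Fmax. Apparent Kd is the median of filtered per-cluster binding-curve fits.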

[1] = designed as: ON switch for flavin mononucleotide, no ligand
[2] = ligand present: flavin mononucleotide, designed as: ON switch for flavin mononucleotide
[3] = designed as: OFF switch for flavin mononucleotide, no ligand
[4] = ligand present: flavin mononucleotide, designed as: OFF switch for flavin mononucleotide

| Sequence | apparent Kd [1] [nM] | apparent Kd [2] [nM] | apparent Kd [3] [nM] | apparent Kd [4] [nM] |
| --- | --- | --- | --- | --- |
| GUAGCAUAGGGAGGAUAUUCAUAUAAUAAAUAAACAUGAGGAUCACCCAUGUGGCGAAAGCCUUGGGAGAAGGCCCAAUGCUAC | 866 | 36.2 | – | – |
| GCGCUUAUACAGAAGGCCAGAGACAUGAGGAUCACCCAUGUUAGAUUGUGGAGGAUAUGUGUUUUAUUACAGAUAGUUGAGCGC | 20.5 | 6.53 | – | – |
| AACCGCGACCGGCCUGGCACGUCGAGAAGGGUACGUGACCUGCUUUACAUGAGGAUCACCCAUGUACAGGAUAUCGAAUAGCCG | – | – | 5.97 | 8.4 |
| CAGCCCUGAGGAUAUCCAUCCUUGUACAUGAGGAUCACCCAUGUUUUCCUCUGGGCUUUGGGAGAAGGCAGGUAUC | – | – | 74.6 | 77.1 |
| CUGUCGAUAUCAGGAUAUCGUUUACAUACAUGAGGAUCACCCAUGUAGAUGAUCAGCCUAAUAUACGAGAAGGGAUAUCGAUAG | 9.26 | 8.59 | – | – |
| AAAAAACAUGAGGAUCACCCAUGUCAGGAUAUCUGGAGAAACGGAAAGAAAAAGAAACGGAGAAGGGACAUAAA | – | – | 41.1 | 48 |
| UGAAUGUGAGGAUAUGGUGAGUAGUGCCUGAGCGCUGCUCACCAGAAGGCACAUGAGGAUCACCCAUGUACUUG | – | – | 66.9 | 215 |
| UGGUUGUGUGUUAGGAUAUGGUCUGGUGUUUCGGGCUAGAAGGGACAUGAGGAUCACCCAUGUGGCUGGCGGGU | – | – | 127 | 126 |
| UGGUACAUGGGAGGAUAUCCUCAAGACAUGAGGAUCACCCAUGUAAAUUAUAAGCCGAAAGGCAUGGAGAAGGCCCAUGUACCU | 96.3 | 20.2 | – | – |
| UGACUGCGUAGAAUUAGCAGCUGACAGGAUAUGACAUGAGGAUCACCCAUGUGAAAUAAGAAGAGUCAGAAGGGUCACGACACA | – | – | 9.51 | 8.79 |
| UCUCGUUUCGCAGGAUAUGCUGGUCGGUCAUAAACCGGCCACAUGAGGAUCACCCAUGUGCCACAGCAGAAGGGUGACACUAGA | 543 | 59 | – | – |
| GAGAUGUGAGGAUAUCUAGACCGCGGAAGAGCCGCAGUCCGAGAGAAGGCACAUGAGGAUCACCCAUGUGAUGA | – | – | 33.4 | 61.2 |
| GCUGUCGCAUGAGGAUAUGGUCUGCUUUGCAGACCAGAAGGCAUGUCAAUAGACAUGAGGAUCACCCAUGUAGUUAAGACAGCA | 766 | 46.6 | – | – |
| GGCACACAUGAGGAUCACCCAUGUGAGGAUAUGGUGCGAUCGUCGAAAGACGAUAGCACCAGAAGGCACAUGCC | – | – | 18.2 | 39.5 |
| CUAAUUAGUCAGAAGGUGCUGCCGGAAUCAUAGCAAGGAUAUGACAUGAGGAUCACCCAUGUACAGAUCCUACAUAAAAUCAGG | – | – | 5.73 | 8.98 |
| GUAGAGUCAGGAUAUACGAGAUCGAAAGAUCGGCGGUCUGUACAUGAGGAUCACCCAUGUAGAAGGGACUCUAC | – | – | 16.4 | 94.4 |
| GCACUUGCGUAGAAGGUACUAUAUAAUGCAGUGUAAGGAUAUACAUACAUGAGGAUCACCCAUGUAAAUGGAAUUUGCAAGUGC | 11.8 | 9.15 | – | – |
| AAGGGUUGUGAGGAUAUGGCUUACCAAUUGGUACCAGAAGGCGCUACAUGAGGAUCACCCAUGUGGGUCGUCCC | – | – | 51.8 | 82.9 |
| GUAGCUACAUGAGGAUCACCCAUGUAGGAUAUCGCUAUUGUAAUCAUGAAACAUGAUUACAAUAGCGAGAAGGACAUGUGCUAC | – | – | 20.9 | 25.2 |
| AGAUAGCGAAUAGUAAUAAAAGUACAGGAUAUGUUACAUGAGGAUCACCCAUGUAUUGGGUAAGAACAGAAGGGUACGCUAGAG | – | – | 144 | 123 |
| UCCAAAUCGUAGAAGGGUGACAUGAGGAUCACCCAUGUGCAGCAGCCGUGAAUGGCCAUGCUGCCACAGGAUAUACGAUGGAGU | 49 | 43 | – | – |
| AAGAAGUCAGGAUAUCCAUGGCGGCACUUGCGUGGUGGCGUGGAGAAGGGACAUGAGGAUCACCCAUGUAAAGU | – | – | 49 | 44.6 |
| CCUAAGGACACAGGAUAUAGCGUGGUGGCUGUGCUCCAACGGCGAGCGGCGCUAGAAGGGUGACCACAUGAGGAUCACCCAUGU | 665 | 177 | – | – |
| UUGGACGUCGUAGGAUAUGUAGGAUAUUCCUACAUGAGGAUCACCCAUGUUGACAUGGAAGAAGGACAGAAGGACAAUGUCCAU | 414 | 7.5 | – | – |
| CUAUCGUUGCAGAAGGUUAAAUAAUUUCUCAUCUUGUUUACAUGAGGAUCACCCAUGUAUUUGUUGAAGGAUAUGCAAGUGUUG | – | – | 12.5 | 11 |
| GGUAGACAUGAGGAUCACCCAUGUGAGGAUAUCGUCAUAGAUGCAAAAGCAUCUAUGACGAGAAGGUACAUGCC | – | – | 33.1 | 34.3 |
| GCGAAUCAGUGAGGAUAUACAUAAUUUAUACCUGUAGAAGGCACAAACCUCAAGACAUGAGGAUCACCCAUGUGACAUAUCGCU | – | – | 43.3 | 66.8 |
| AAUAUAAGAGCUGGCUCUAAAAGAACAUGAGGAUCACCCAUGUAGGAUAUCAGCACGAUAAGUGCUGAGAAGGACAACCAGCUC | – | – | 16.7 | 15.7 |

| Sequence | apparent Kd [1] [nM] | apparent Kd [2] [nM] | apparent Kd [3] [nM] | apparent Kd [4] [nM] |
| --- | --- | --- | --- | --- |
| AACAGUACAGGAUAUACAUGAGGAUCACCCAUGUGAGCUUUAAGUGCCGUAGCACAAAGUAGAAGGGUACUGGA | – | – | 24.4 | 91.8 |
| CUGUCGAUAUCAGGAUAUCGAUUAACUACAUGAGGAUCACCCAUGUUGACAUGGAAUAUAACUUGCGAGAAGGGAUAACGAUAG | 23.4 | 13.8 | – | – |
| AGAUACAGGCAGAAGGGUUGGUAAGUUGGGUCAACAGGAUAUGCCUCUGUGACAUGAGGAUCACCCAUGUUACCAAACAGUCUU | 583 | 49.5 | – | – |
| CAGCCCUGAGGAUAUCCCUACUUGUACAUGAGGAUCACCCAUGUCCUCCUCCGGGCUUCGGGAGAAGGCAGGUCUC | – | – | 15.8 | – |
| AGGUAACAUGAGGAUCACCCAUGUACCAAUAAUGCAGGAUAUCGACACGAAAAUACGUGUCGAGAAGGGCAUGAAA | 14.1 | 16.4 | – | – |
| CGAUAUUAUGUCAGGAUAUACAUUGCGAAAGCAAUGUAGAAGGGACAUGAGGAUCACCCAUGUUCCUACUAUCG | – | – | 12.3 | 15.7 |
| GCGCAAACGCCAAAAGGCGAAACAACAUGAGGAUCACCCAUGUAGGAUAUCGAUUGCUUUGCAGUCGAGAAGGACAUAAUGCGC | – | – | 17.1 | 16.1 |
| CCUCCACAUGAGGAUCACCCAUGUCAGGAUAUCGUGUGCGCGUUUUCGGUCUUUCGCGCGAGAAGGGACGUCUG | – | – | 26.9 | 30.1 |
| GCGCCUCAGAACAUGAGGAUCACCCAUGUGCUGCGGGCGCCGUAGGAUAUGAUGGUACGCUACCAUCAGAAGGAUGAUGGUACC | – | 5.02 | – | – |
| GGGUACCUCGGAGGAUAUCAUGUAAAUACAUGAGGAUCACCCAUGUCGAUGGAGACAUCGGAGAUUGAGAAGGCCGAUGUACCG | 168 | 9.32 | – | – |
| UUACUGUAAUAGAAGGGUAUUUGGGUAGUACAUGAGGAUCACCCAUGUUUUAUAGGAUAUGUUUAUAGUUUUUAAUCAAGUUUA | – | – | 85.1 | 62.3 |
| GGGUACAUCGGAGGAUAUCAUGUAAAUACAUGAGGAUCACCCAUGUCGAUGGAGACAUCGGAGAUUGAGAAGGCCGAUGUACUG | 169 | 8.5 | – | – |
| GUCAGCUCGUGAGGAUAUGCAACACUGCUUCGGCAGUGUAUUAAGAUCACAUGAGGAUCACCCAUGUAGAAGGCACGAGCUGAU | – | – | 6.36 | 34.8 |
| UGUCGGAGCAGAGGAUAUACAUGAGGAUCACCCAUGUAAAUGGAAUAAGCCUGGAAACAGGCAAUGUAGAAGGCUGCUCCGACA | – | – | 69 | 628 |
| GAAUUCGCAUGAGGAUAUGCACUCAUUUCAUGUGCAGAAGGUAUAUCAUUAGACAUGAGGAUCACCCAUGUAUUGGUCAUUAAA | 15.8 | 13.9 | – | – |
| UGGAUCAAUACAGGAUAUGGUGACGCACAUGAGGAUCACCCAUGUCCGCAGCGUGCUCAGCACGCCCAGAAGGGUAUUGACUCG | 731 | 88.8 | – | – |
| UUUUAACAUGAGGAUCACCCAUGUGAGGAUAUCGAAAUUUAUAUUAAUAUUUAUUUUUCGAGAAGGCACAUUUU | – | – | 164 | 159 |
| AAUUAUUUACAGAAGGAGUAAGAUUAUGUAUUACUAGGAUAUGUUCACAUGAGGAUCACCCAUGUACUAGUUGGUUUUUUAUGU | – | – | 10.5 | 17.1 |
| ACGGUUGGGACAGGAUAUGUAACCGGGAUUCUAGUUUCGUCCGUGACAUGAGGAUCACCCAUGUUACAGAAGGGUUCUAAAUCG | – | – | 189 | 234 |
| UUACUAUUACAGAAGGUUUAAUAAUAUAUAAAAGAAGGAUAUGUAACAUGAGGAUCACCCAUGUUUCACCCACAUGAGGAUCAU | – | – | 10.8 | 10.4 |
| GGGCCCGGUGUGAGGAUAUUGGGUCUGAAAGGGCUCGAGAAGGCACAUGAGGAUCACCCAUGUAAGCCGGGCCC | – | – | 16.7 | 13.7 |
| AAAGUCUAUUGAGGAUAUCGUUAUCAAAGAUAAUGAGAAGGCAAACAAUCAUGAGGACAUGAGGAUCACCCAUGUUGUGACCAU | 22.3 | 13.4 | – | – |
| GUACAGUAGUGAGGAUAUACGAGAUCGAUAGAUCGGCGAUCCAUUUAUACAUGAGGAUCACCCAUGUAGAAGGCACUUCUGUAC | – | – | 5.73 | 61.7 |
| UCACGGGAUUGAGGAUAUAUAUUUAUUAUUUUAAUAGAAGGCAAAGAGUUAGUUUUUUCACUAUACAUGAGGAUCACCCAUGUU | – | – | 33.4 | 30.5 |
| AGCUACGUUUCGUAGCAGUGUCAUCGAGAAGGCUCAUAAACAUGAGGAUCACCCAUGUAUUCAUGGGAGGAUAUCGAUGAUACA | 32.2 | 6.04 | – | – |
| UUUUACUAGUAAGGAUAUAUUAGCGAUUAGCUUGUAGAAGGUACAGUCUUAUGUAUAACAUGUUAACAUGAGGAUCACCCAUGU | 52 | 34.2 | – | – |
| CCUUCAGCGAACGAUACGAAUGGACAUGAGGAUCACCCAUGUAGAAGGACAGGAGAAUAACGACUGUAGGAUAUACAUUUAGUG | – | – | 22.3 | 28.6 |

— the EternaBench riboswitch data
